Test results from ChEMBL document CHEMBL5674876, “Epigenetic Activation of Pro-angiogenic Signaling Pathways in Human Endothelial Progenitors Increases Vasculogenesis” (Stem Cell Reports, 2017).
Active and inactive are the calls of the source.

Experiments:
HUVEC [1] = assay: Effect on pro-angiogenic property in human umbilical cord derived endothelial colony forming cells assessed as increase in DLL4 level in presence of panobinostat by qRT-PCR analysis; type: functional, cell-based
HUVEC [2] = assay: Effect on pro-angiogenic property in human umbilical cord derived endothelial colony forming cells assessed as increase in ERK2 protein phosphorylation by Western blotting analysis; type: functional, cell-based
[3] = biological target: Histone-lysine N-methyltransferase EZH2 (Homo sapiens) (UniProt Q15910); assay: Inhibition of EZH2 in human umbilical cord derived endothelial colony forming cells assessed as decrease in H3K9me3 level at 0.01 to 5 uM measured after 24 to 72 hrs by Western blotting analysis; type: cell-based; conditions: Umbilical cord derived endothelial colony forming cell, dose 0.01-5 µM, time 24-72 hrs
Histone-lysine N-methyltransferase EZH2 (Homo sapiens), sequence (Q15910 whole entry, looked up): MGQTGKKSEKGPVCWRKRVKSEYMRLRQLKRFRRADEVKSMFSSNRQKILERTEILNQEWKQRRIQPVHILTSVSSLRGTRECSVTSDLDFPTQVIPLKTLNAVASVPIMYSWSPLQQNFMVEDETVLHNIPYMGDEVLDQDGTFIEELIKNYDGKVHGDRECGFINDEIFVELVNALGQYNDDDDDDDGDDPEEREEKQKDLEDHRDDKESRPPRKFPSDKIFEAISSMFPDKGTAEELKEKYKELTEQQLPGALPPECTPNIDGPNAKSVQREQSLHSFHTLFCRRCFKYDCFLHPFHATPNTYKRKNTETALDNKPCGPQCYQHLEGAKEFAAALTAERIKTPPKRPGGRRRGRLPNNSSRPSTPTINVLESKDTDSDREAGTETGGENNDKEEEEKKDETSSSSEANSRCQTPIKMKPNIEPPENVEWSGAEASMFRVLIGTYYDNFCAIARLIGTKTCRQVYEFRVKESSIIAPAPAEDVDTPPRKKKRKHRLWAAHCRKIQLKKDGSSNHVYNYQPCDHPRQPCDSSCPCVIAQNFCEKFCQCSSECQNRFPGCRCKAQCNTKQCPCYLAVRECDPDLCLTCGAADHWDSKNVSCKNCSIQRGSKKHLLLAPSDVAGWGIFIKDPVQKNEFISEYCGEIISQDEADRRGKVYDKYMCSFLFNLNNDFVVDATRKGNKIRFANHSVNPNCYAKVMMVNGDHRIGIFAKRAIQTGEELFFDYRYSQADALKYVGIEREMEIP
Procedure, shortened: (§1)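 Human cord-blood ECFC clones, at least three independent, passages 3–6, grown in EGM-2 with 10% FBS. Histone methylation marks were assessed by western blot, with total histone H3 and H4 as loading controls.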

HUVEC [4] = assay: Effect on human umbilical cord derived endothelial colony forming cells assessed as reversal of decrease in H3 acetylation level in presence of panobinostat measured after 24 hrs of drug removal by qRT-PCR analysis; type: functional, cell-based
Mus musculus [5] = assay: Activation of vasculogenesis in NOD/SCID immunodeficient mouse xenografted with drug pretreated human umbilical cord derived endothelial colony forming cells assessed as increase in formation of micro-capillaries in presence of panobinostat by H and E staining analysis; type: functional, organism-based
Procedure, shortened: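 ECFCs (4 × 10^6 cells/mL), drug cocktail-pretreated or not, mixed into 1.5 mg/mL type I collagen gels, polymerized 30 min at 37°C, held 18 hr in drug-free medium, implanted into flanks of 6–12-week-old NOD/SCID mice. Explants harvested at 3 weeks; H&E and anti-human CD31 staining; closed hCD31+ capillaries counted per area, n = 6 mice per group, ±SEM.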

HUVEC [6] = assay: Downregulation of DKK1 in human umbilical cord derived endothelial colony forming cells by qRT-PCR analysis; type: functional, cell-based
HUVEC [7] = assay: Effect on pro-angiogenic property in human umbilical cord derived endothelial colony forming cells assessed as increase in cell migration treated at 5 uM for 72 hrs in presence of panobinostat measured by crystal violet staining analysis based gap closure assay; type: functional
HUVEC [8] = assay: Effect on pro-angiogenic property in human umbilical cord derived endothelial colony forming cells assessed as increase in VEGFR2 protein phosphorylation by Western blotting analysis; type: functional, cell-based
HUVEC [9] = assay: Effect on pro-angiogenic property in human umbilical cord derived endothelial colony forming cells assessed as increase in CXCR4 level by qRT-PCR analysis; type: functional, cell-based
[10] = test system: Umbilical cord derived endothelial colony forming cell; assay: Inhibition of H3K9 methyltransferase G9a in human umbilical cord derived endothelial colony forming cells assessed as decrease in protein level by Western blotting analysis; type: cell-based
Procedure, shortened: (§2)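 Cord-blood ECFCs were treated with an EZH2 inhibitor at 5 μM for 72 hr, then an HDAC inhibitor at 10 nM for 2 hr, or with vehicle. Levels of the epigenetic enzymes were read by western blot, with tubulin as loading control.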

HUVEC [11] = assay: Effect on pro-angiogenic property in human umbilical cord derived endothelial colony forming cells assessed as increase in intracellular CXCR4 protein phosphorylation by Western blotting analysis; type: functional, cell-based
[12] = test system: Umbilical cord derived endothelial colony forming cell; assay: Activation of WNT pro-angiogenic pathway in human umbilical cord derived endothelial colony forming cells by measuring FZD1 level in presence of panobinostat by qRT-PCR analysis; type: cell-based; conditions: filed as activator
HUVEC [13] = assay: Effect on human umbilical cord derived endothelial colony forming cells assessed as decrease in H3 acetylation level in presence of panobinostat measured after removal of drug
HUVEC [14] = assay: Effect on pro-angiogenic property in human umbilical cord derived endothelial colony forming cells assessed as increase in VEGFR1 protein level by Western blotting analysis; type: functional, cell-based
[15] = biological target: Histone-lysine N-methyltransferase EZH2 (Homo sapiens) (UniProt Q15910); assay: Inhibition of EZH2 in human umbilical cord derived endothelial colony forming cells assessed as decrease in H3K27me2 level for 24 to 72 hrs by Western blotting analysis; type: cell-based; conditions: Umbilical cord derived endothelial colony forming cell, dose 0.01-5 µM, time 24-72 hrs; procedure, shortened: as §1
[16] = test system: Umbilical cord derived endothelial colony forming cell; assay: Activation of WNT pro-angiogenic pathway in human umbilical cord derived endothelial colony forming cells by measuring WNT4 level in presence of panobinostat by qRT-PCR analysis; type: cell-based; conditions: filed as activator
HUVEC [17] = assay: Effect on pro-angiogenic property in human umbilical cord derived endothelial colony forming cells assessed as increase in ANGPT2 level by qRT-PCR analysis; type: functional, cell-based
[18] = test system: Umbilical cord derived endothelial colony forming cell; assay: Activation of WNT pro-angiogenic pathway in human umbilical cord derived endothelial colony forming cells by measuring FZD7 level in presence of panobinostat by qRT-PCR analysis; type: cell-based; conditions: filed as activator
Mus musculus [19] = assay: In vivo upregulation of pro-angiogneic pathway in athymic nude CD1 hindlimb ischemia mouse model in presence of panobinostat treated for 28 days; type: functional, organism-based; conditions: time 28.0 day
HUVEC [20] = assay: Effect on human umbilical cord derived endothelial colony forming cells assessed as increase in H3K4me3 level in presence of panobinostat measured after removal of drug by qRT-PCR analysis; type: functional, cell-based
[21] = biological target: Histone acetyltransferase p300 (Homo sapiens) (UniProt Q09472); assay: Inhibition of acetyl transferase P300 in human umbilical cord derived endothelial colony forming cells assessed as decrease in protein level by Western blotting analysis; type: cell-based; conditions: Umbilical cord derived endothelial colony forming cell; procedure, shortened: as §2
Histone acetyltransferase p300 (Homo sapiens), sequence (Q09472 whole entry): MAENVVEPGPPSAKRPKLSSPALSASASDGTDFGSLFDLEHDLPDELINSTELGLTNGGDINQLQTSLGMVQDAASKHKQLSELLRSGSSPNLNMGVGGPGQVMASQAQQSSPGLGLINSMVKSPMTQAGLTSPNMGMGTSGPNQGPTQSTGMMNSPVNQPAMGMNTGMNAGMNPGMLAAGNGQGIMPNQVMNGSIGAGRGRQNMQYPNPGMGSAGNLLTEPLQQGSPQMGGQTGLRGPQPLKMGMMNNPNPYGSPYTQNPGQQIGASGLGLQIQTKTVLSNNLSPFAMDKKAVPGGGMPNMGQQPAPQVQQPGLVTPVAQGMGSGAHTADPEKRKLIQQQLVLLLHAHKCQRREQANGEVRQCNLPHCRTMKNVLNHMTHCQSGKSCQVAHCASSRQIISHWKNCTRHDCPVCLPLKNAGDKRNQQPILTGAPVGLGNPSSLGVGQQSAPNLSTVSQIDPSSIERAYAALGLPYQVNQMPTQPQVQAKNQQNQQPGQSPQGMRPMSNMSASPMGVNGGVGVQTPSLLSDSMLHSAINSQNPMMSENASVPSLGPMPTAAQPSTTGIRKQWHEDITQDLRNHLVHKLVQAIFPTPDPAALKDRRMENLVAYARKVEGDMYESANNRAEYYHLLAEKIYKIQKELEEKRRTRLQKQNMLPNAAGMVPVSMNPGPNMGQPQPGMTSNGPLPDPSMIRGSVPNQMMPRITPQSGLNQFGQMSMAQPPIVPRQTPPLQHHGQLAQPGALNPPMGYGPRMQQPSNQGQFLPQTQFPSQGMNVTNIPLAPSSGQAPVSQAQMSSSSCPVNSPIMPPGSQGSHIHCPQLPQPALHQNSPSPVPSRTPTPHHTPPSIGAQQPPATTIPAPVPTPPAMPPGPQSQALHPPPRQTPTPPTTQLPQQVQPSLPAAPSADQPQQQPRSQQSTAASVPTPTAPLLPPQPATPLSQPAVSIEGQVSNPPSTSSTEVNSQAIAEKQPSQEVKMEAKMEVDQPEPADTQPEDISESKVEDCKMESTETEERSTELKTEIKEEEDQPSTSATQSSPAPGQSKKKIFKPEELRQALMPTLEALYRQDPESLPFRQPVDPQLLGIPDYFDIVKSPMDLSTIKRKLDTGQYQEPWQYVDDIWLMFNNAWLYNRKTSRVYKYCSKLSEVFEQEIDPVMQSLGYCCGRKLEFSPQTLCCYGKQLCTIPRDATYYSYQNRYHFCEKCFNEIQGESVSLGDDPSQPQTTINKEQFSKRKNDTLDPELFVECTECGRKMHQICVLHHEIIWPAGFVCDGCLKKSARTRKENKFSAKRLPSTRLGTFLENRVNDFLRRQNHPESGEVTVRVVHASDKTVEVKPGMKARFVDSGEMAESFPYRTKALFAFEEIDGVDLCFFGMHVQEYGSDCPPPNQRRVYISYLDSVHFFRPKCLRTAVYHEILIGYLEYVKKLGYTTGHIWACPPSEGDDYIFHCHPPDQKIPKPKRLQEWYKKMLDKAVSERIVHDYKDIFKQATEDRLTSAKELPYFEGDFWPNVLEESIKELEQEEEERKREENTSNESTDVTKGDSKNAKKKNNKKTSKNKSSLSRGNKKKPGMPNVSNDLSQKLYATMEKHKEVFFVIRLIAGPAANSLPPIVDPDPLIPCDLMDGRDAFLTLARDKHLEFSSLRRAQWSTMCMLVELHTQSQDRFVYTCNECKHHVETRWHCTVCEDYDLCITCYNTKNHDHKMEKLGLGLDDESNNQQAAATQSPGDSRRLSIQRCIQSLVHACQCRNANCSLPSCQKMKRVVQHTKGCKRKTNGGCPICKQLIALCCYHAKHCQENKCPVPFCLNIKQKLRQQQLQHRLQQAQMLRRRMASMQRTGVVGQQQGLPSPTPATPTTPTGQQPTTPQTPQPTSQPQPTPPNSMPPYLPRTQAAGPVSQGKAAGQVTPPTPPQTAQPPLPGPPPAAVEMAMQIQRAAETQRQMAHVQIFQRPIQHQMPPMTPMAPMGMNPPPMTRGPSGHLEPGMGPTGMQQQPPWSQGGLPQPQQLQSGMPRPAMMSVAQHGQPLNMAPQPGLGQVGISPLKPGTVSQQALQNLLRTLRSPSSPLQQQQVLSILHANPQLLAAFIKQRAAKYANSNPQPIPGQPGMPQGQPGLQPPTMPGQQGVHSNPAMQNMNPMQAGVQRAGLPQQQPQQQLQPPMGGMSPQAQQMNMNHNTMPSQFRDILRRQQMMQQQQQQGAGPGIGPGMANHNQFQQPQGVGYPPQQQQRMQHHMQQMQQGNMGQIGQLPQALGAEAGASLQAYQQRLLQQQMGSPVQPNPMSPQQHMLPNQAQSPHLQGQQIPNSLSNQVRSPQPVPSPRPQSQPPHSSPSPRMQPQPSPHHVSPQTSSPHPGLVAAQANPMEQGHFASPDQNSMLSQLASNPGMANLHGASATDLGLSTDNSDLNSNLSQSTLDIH

[22] = biological target: Histone-lysine N-methyltransferase EZH2 (Homo sapiens) (UniProt Q15910); assay: Inhibition of EZH2 in human umbilical cord derived endothelial colony forming cells assessed as decrease in H3K4me3 level at 0.01 to 5 uM measured after 24 to 72 hrs by Western blotting analysis; type: cell-based; conditions: Umbilical cord derived endothelial colony forming cell, dose 0.01-5 µM, time 24-72 hrs; procedure, shortened: as §1
HUVEC [23] = assay: Effect on pro-angiogenic property in human umbilical cord derived endothelial colony forming cells assessed as increase in VEGFR2 protein level by Western blotting analysis; type: functional, cell-based
[24] = test system: Umbilical cord derived endothelial colony forming cell; assay: Activation of WNT pro-angiogenic pathway in human umbilical cord derived endothelial colony forming cells by measuring FZD2 level in presence of panobinostat by qRT-PCR analysis; type: cell-based; conditions: filed as activator
[25] = test system: Umbilical cord derived endothelial colony forming cell; assay: Inhibition of H3K27 demethylase UTX in human umbilical cord derived endothelial colony forming cells assessed as decrease in protein level by Western blotting analysis; type: cell-based; procedure, shortened: as §2
[26] = test system: Umbilical cord derived endothelial colony forming cell; assay: Activation of WNT pro-angiogenic pathway in human umbilical cord derived endothelial colony forming cells by measuring JAG1 level in presence of panobinostat by qRT-PCR analysis; type: cell-based; conditions: filed as activator
[27] = test system: Umbilical cord derived endothelial colony forming cell; assay: Activation of WNT pro-angiogenic pathway in human umbilical cord derived endothelial colony forming cells by measuring WNT5A level in presence of panobinostat by qRT-PCR analysis; type: cell-based; conditions: filed as activator
HUVEC [28] = assay: Effect on pro-angiogenic property in human umbilical cord derived endothelial colony forming cells assessed as increase in FZD7 level in presence of panobinostat by qRT-PCR analysis; type: functional, cell-based

CCCc1cc(C)[nH]c(=O)c1CNC(=O)c1cc(-c2ccnc(N3CCN(C)CC3)c2)cc2c1cnn2C(C)C
inactive: inhibition [3] | inhibition [10] | inhibition [21] | inhibition [22] | inhibition [25]
active: Activity (HUVEC [1]) | Activity (HUVEC [2]) | Activity (HUVEC [4]) | Activity (Mus musculus [5]) | Activity (HUVEC [6]) | Activity (HUVEC [7]) | Activity (HUVEC [8]) | Activity (HUVEC [9]) | Activity (HUVEC [11]) | Activity [12] | Activity (HUVEC [13]) | Activity (HUVEC [14]) | inhibition [15] Dose-Dependent Effect | Activity [16] | Activity (HUVEC [17]) | Activity [18] | Activity (Mus musculus [19]) | Activity (HUVEC [20]) | Activity (HUVEC [23]) | Activity [24] | Activity [26] | Activity [27] | Activity (HUVEC [28])
